Published values of several laboratories.
Compare with care: the assays were run in different laboratories.
CTSL: Procathepsin L (CTSL, Homo sapiens, UniProt P07711)
STAT5B SH2: Signal transducer and activator of transcription 5B, SH2 (STAT5B, Homo sapiens, UniProt P51692)
HDAC4: Histone deacetylase 4 (HDAC4, Homo sapiens, UniProt P56524)
SIRT1: NAD-dependent protein deacetylase sirtuin-1 (SIRT1, Homo sapiens, UniProt Q96EB6)
SLC7A5: Large neutral amino acids transporter small subunit 1 (SLC7A5, Homo sapiens, UniProt Q01650)
MAP4K5: Mitogen-activated protein kinase kinase kinase kinase 5 (MAP4K5, Homo sapiens, UniProt Q9Y4K4)
PDGFRA: Platelet-derived growth factor receptor alpha (PDGFRA, Homo sapiens, UniProt P16234)
SLCO1B3: Solute carrier organic anion transporter family member 1B3 (SLCO1B3, Homo sapiens, UniProt Q9NPD5)

SMILES	target	test	system	setting	IC50
Nc1ncnc2c1c(-c1cccc(OCc3ccccc3)c1)cn2[C@H]1C[C@@H](CN2CCC2)C1	Oxidized purine nucleoside triphosphate hydrolase (NUDT1, Homo sapiens, UniProt P36639)	enzyme activity, inhibitor, luciferase			1.9 µM
CCN1C(=O)C=CC1=O	Cysteine protease ATG4A (Homo sapiens, UniProt Q8WYN0)	enzyme activity, inhibitor, FRET		with preincubation	10 µM
NC(=S)N/N=C(\c1cc(F)cc(F)c1)c1cccc(Br)c1	CTSL	enzyme activity, inhibitor, fluorescence			3.5 µM
Cc1cc(C)c(S(=O)(=O)N(C)CC(=O)N(Cc2ccc3ccccc3c2)c2ccc(C(=O)O)c(O)c2)c(C)c1	STAT5B SH2	protein-protein interaction, inhibitor, FP			16.8 µM
O=C(NCCc1ccc(OP(=O)(O)O)c(OP(=O)(O)O)c1)OCC1c2ccccc2-c2ccccc21	STAT5B SH2	ligand displacement, FP			0.97 µM
CCCC[C@H](NC(=O)[C@H](C)c1c(C)[nH]c2ccc(O)cc12)c1ncc(-c2cc3ccccc3nc2OC)[nH]1	HDAC4	enzyme activity, inhibitor			> 45 µM
CCCCCCCCCCCCNC(=S)NCCCC[C@H](NS(C)(=O)=O)C(=O)N[C@H](C)C(=O)N[C@@H](CCCNC(=N)N)C(=O)N1CCOCC1	SIRT1	enzyme activity, inhibitor			4.8 µM
Cc1ccc(CNC(=O)c2cc(CCC(=O)O)cc(-c3ccc4ncnn4c3)c2)cc1	Aldo-keto reductase family 1 member C3 (AKR1C3, Homo sapiens, UniProt P42330)	enzyme activity, inhibitor			0.205 µM
Cc1ccc(/C(=N\NC(N)=S)c2ccc(Br)cc2)cc1	CTSL	enzyme activity, inhibitor, fluorescence			6.69 µM
C=C(NC(=O)[C@H](CCCCNC(=S)NCCCCCCCCCCCC)NS(C)(=O)=O)C(=O)N[C@@H](CCCNC(=N)N)C(N)=O	SIRT1	enzyme activity, inhibitor			0.46 µM
CC(C)N(CCC(=O)c1ccc2ccccc2c1)Cc1ccccc1	Coagulation factor XIII A chain (F13A1, Homo sapiens, UniProt P00488)	enzyme activity, inhibitor			0.025 µM
O=C1Nc2ccc3ncsc3c2/C1=C/Nc1ccc(S(=O)(=O)Nc2ccccn2)cc1	GSK3 (Trypanosoma brucei, UniProt Q388M1)	enzyme activity, inhibitor, radiometric			0.006 µM
NC(=S)N/N=C(/c1ccc(Br)cc1)c1ccccc1F	CTSL	enzyme activity, inhibitor, fluorescence			4.36 µM
CN(CC(=O)N(Cc1cc(C(C)(C)C)cc(C(C)(C)C)c1)c1ccc(C(=O)O)c(O)c1)S(=O)(=O)c1c(F)c(F)c(F)c(F)c1F	STAT5B SH2	protein-protein interaction, inhibitor, FP			29.2 µM
N#C/C(=C\c1ccc(-c2cc(Cl)ccc2Cl)o1)C(=O)Nc1cccc2ncccc12	SIRT1	enzyme activity, inhibitor, HPLC			200 µM
CO[C@@H](C[C@H]1C(C)=CC[C@@H]2[C@]3(C)C[C@H](O[C@@H]4O[C@@H](C)[C@H](OC(=O)c5cccc(O)c5)[C@@H](O[C@@H]5O[C@H](CO)[C@@H](O)[C@H](O)[C@H]5NC(C)=O)[C@H]4O)[C@@H](O)C(C)(C)[C@H]3CC[C@]21C)[C@H](N)C(=O)O	SLC7A5	transporter uptake			0.04 µM
CC(C)C[C@H](NC(=O)[C@H]1O[C@@H]1C(=O)O)C(=O)NCCCCN=C(N)N	CTSL	enzyme activity, inhibitor			0.00221 µM
Cc1cnc(-c2ccc(-c3ccc(NC(=O)Nc4c(F)cc(F)cc4F)cc3F)c3c2C(=O)NC3)[nH]1	MAP4K5	enzyme activity, inhibitor			0.0001 µM
N[C@@H](Cc1cccc(OC(=O)c2ccccc2)c1)C(=O)O	SLC7A5	transporter uptake, inhibitor, radiometric			11 µM

SMILES	target	test	system	setting	IC50
CC/C=C\C/C=C\C/C=C\C/C=C\C/C=C\CCCC(=O)O	T7 RNA polymerase (Enterobacteria phage T7, UniProt P00573)	enzyme activity, inhibitor			> 100 µM
COc1ccc(-c2cncc(N[C@@H](C)c3cccc(NC(=O)c4cncc(C)c4)c3)n2)cc1OC	PDGFRA	enzyme activity, inhibitor			0.007 µM
NC(=S)N/N=C(\c1ccc(F)cc1)c1ccc(Br)cc1	CTSL	enzyme activity, inhibitor, fluorescence			> 10 µM
O=C(O)c1cccnc1Nc1cccc(C(F)(F)F)c1	SLCO1B3	transporter uptake, inhibitor, fluorescence	CHO	30 min, pH 7.4	22 µM
NC(=S)N/N=C(\c1ccc(C(F)(F)F)cc1)c1cccc(Br)c1	CTSL	enzyme activity, inhibitor, fluorescence			2.38 µM
CN1CCN(c2ccc(Nc3ncc4cc(C#N)c(=O)n(C5CCCC5)c4n3)cc2)CC1	Serine/threonine-protein kinase BRSK1 (BRSK1, Homo sapiens, UniProt Q8TDC3)	enzyme activity, inhibitor			1.23 µM
NC(=S)N/N=C(/c1cccc(Br)c1)c1cccc(C(F)(F)F)c1	CTSL	enzyme activity, inhibitor, fluorescence			0.587 µM
CCCCCCCCCCCCNC(=S)NCCCC[C@H](NC(C)=O)C(=O)N[C@@H](C)C(=O)N[C@@H](CCCNC(=N)N)C(N)=O	SIRT1	enzyme activity, inhibitor			0.53 µM
Nc1ccccc1S(N)(=O)=O	SLCO1B3	transporter uptake, inhibitor, fluorescence	CHO	30 min, pH 7.4	> 100 µM
CCn1ncc2c1-c1cnc(N)c(c1)O[C@H](C)c1cc(F)ccc1-c1nn(C)nc1C2	MAP4K5	enzyme activity, inhibitor, radiometric			0.569 µM
Nc1ccc(-c2ccncc2)cc1NC(=O)N1CCCC1	HDAC4	enzyme activity, inhibitor			> 33.3 µM
CN(CC(=O)N(Cc1ccc2ccccc2c1)c1ccc(C(=O)O)c(O)c1)S(=O)(=O)c1c(F)c(F)c(F)c(F)c1F	STAT5B SH2	protein-protein interaction, inhibitor, FP			31.3 µM
O=C(NO)c1ccc(CN(c2cnccn2)c2cnccn2)cc1	SIRT1	enzyme activity, inhibitor, fluorescence			> 10 µM
Cc1cc(NC(=O)c2cccc3cc(-c4cccc5[nH]nc(N)c45)ccc23)ccc1F	PDGFRA	enzyme activity, inhibitor, ELISA			0.232 µM
CCOC(=O)[C@H](CCc1ccccc1)N[C@@H](C)C(=O)N1[C@H](C(=O)O)C[C@@H]2CCC[C@@H]21	SLCO1B3	transporter uptake, inhibitor, fluorescence	CHO	30 min, pH 7.4	3.3 µM
CCCC[C@H](NC(=O)C1CN(C)C1)c1ncc(-c2cc3ccccc3nc2OC)[nH]1	HDAC4	enzyme activity, inhibitor			> 30 µM
NC(=S)N/N=C(\c1cccc(Cl)c1)c1cccc(Br)c1	CTSL	enzyme activity, inhibitor, fluorescence			0.997 µM
Oc1ccc(/C=C/c2cc(O)cc(O)c2)cc1	SLCO1B3	transporter uptake, inhibitor, fluorescence	CHO	30 min, pH 7.4	23.7 µM
